Rpn11 inh = blocks the human proteasome subunit Rpn11 | O00487 | human 26S proteasome, Ub4-pepOG fluorescence polarization; 20S core pre-blocked with epoxomicin | calls only at 20 µM | 360,000 tested, 0.59% active | AID 588493;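 active means inhibition at 20 µM, scaled to each plate's controls, above about 33%, limit read from the data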
Target sequence (O00487 whole entry, looked up): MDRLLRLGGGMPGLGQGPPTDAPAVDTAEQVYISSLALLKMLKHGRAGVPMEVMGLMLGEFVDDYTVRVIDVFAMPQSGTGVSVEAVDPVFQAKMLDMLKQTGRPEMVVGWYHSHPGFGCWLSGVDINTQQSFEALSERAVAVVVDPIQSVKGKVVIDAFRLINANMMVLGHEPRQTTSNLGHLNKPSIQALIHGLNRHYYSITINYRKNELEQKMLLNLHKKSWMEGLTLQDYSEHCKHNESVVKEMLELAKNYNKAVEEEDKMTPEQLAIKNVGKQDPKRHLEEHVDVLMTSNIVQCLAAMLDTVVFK
CRFR2-BP antag = blocks CRF-induced signaling of the CRF-BP/CRF-R2 complex | inhibition, % at 11.8 µM | HEK293 CRF-R2/CRF-BP, CRF-induced calcium fluorescence | 350,000 tested, 0.59% active;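 active means inhibition of the ligand-induced calcium signal above about 50% at the single tested concentration, limit read from the data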
CSN inh = blocks human CSN-mediated cullin deneddylation | AID 651999 | 360,000 tested, 0.38% active | inhibition, % at 12.5 µM | Purified CSN, SCF-Nedd8-OG deneddylation, fluorescence polarization | Q92905;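 active means pattern-corrected inhibition above about 35%, with an unprinted fluorescence ratio check between 0.5 and 1.5, limit read from the data, passing the limit was not always enough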
Target sequence (Q92905 whole entry, looked up, one chain of several): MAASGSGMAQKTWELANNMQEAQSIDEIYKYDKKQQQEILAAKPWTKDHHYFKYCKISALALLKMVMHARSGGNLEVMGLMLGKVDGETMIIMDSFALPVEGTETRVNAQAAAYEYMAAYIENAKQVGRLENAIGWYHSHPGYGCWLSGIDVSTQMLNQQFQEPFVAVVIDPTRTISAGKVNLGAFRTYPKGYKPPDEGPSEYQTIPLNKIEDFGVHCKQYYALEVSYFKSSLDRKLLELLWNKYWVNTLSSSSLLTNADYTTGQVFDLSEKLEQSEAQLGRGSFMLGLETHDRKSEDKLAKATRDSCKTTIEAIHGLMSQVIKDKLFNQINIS
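Schedule: reaction 90 min, room temperature / Assay system: HEK293T-derived human Csn5 enzyme / Input: Csn5 at 0.24 nM final / Measure: inhibition of Csn5 cleavage, % / Control set: substrate-only high control, full reaction low control / Technique: fluorescence polarization of the substrate / Buffer or medium: Tris/NaCl/DTT buffer, pH 7.5 / Reagent: SCFSkp2-Nedd8OG substrate at 10 nM final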
HNF4A DNA FP = change in binding of human HNF4 alpha to DNA | P41235 | HNF4a-FITC DNA binding, fluorescence polarization, 1 h | activity change, % at 10 µM | 360,000 tested, 0.3% active | AID 1224865; in the data active means activity change above about 30%, passing the limit was not always enough
CRFBP-R2 agonist = CRF-BP/CRF-R2 complex agonism | activation, % at 13.2 µM | HEK293 CRF-R2/CRF-BP, calcium dye fluorescence (FLIPR); percent of saturating CRF peptide response | 350,000 tested, 0.46% active;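 active means activation of at least 50%, plus an integration ratio under a set limit after plate pattern correction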
TPT1 inhibitor = inhibitors of Candida albicans tRNA 2'-phosphotransferase TPT1. recombinant caTPT1, FP RNA substrate dephosphorylation. inhibition, % at 5 µM. 300,000 tested, 0.81% active. AID 1962;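 active means inhibition above the mean of all tested compounds plus 3 SD, set per screening campaign, cut at about 24% in these data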
Of the large screens only hits and unclear results are named; the others gave an inactive call. Only some compounds are listed: those with a hit (about 2.3% of all), similar ones and a draw of the others.

Nc1ccc2ccc(O)cc2c1	none (no result: TPT1 inhibitor)
Cc1ccc(C)c2sc(NC(=O)c3ccc(N4C(=O)CCC4=O)cc3)nc12	CRFBP-R2 agonist 116
CCOC(=O)/C(C#N)=C\c1ccc2c(c1)OCO2	CRFR2-BP antag 110.2
CC1CCCCN1CC(=O)Nc1ccc2c(c1)OCO2 (stereo not given)	none (no result: TPT1 inhibitor)
CSc1nc2cc(Cl)ccc2s1	CRFR2-BP antag 52
Cn1c(=O)c2c(nc(CN3CCOCC3)n2CC(O)CO)n(C)c1=O (stereo not given)	none
CNc1nc(Cl)nc(Nc2ccccc2)n1	CRFR2-BP antag 103.1
Cc1ccc(S(=O)(=O)NCC(=O)N(CC(=O)NCc2ccco2)Cc2ccccc2)cc1	CRFBP-R2 agonist 55
CC1CCN(c2ccc3c(c2)S(=O)(=O)c2cccc(C(=O)NCc4ccc(F)cc4)c2C3=O)CC1	CRFBP-R2 agonist 85 (no result: TPT1 inhibitor)
COc1ccc(/C=C2/CCC(CN3CCOCC3)C2=O)cc1 (stereo not given)	CRFR2-BP antag 57.3 (no result: TPT1 inhibitor)
CC1=CC(C)(C)N(C(=O)c2ccccc2)c2ccc(C)cc21	CRFBP-R2 agonist 67 (no result: TPT1 inhibitor)
O=C(NNC(=O)c1oc2ccccc2c1-n1cccc1)c1ccco1	CRFR2-BP antag 97
Cc1ccc(-c2cc(C(=O)NCc3ccccn3)c3ccccc3n2)cc1C	CRFR2-BP antag 111
COc1ccc(S(=O)(=O)NNC(=O)c2sccc2-n2cccc2)cc1	HNF4A DNA FP 30.5
CCc1cccc(CC)c1N1C(=O)C2=C(SCCCS2)C1=O	CRFBP-R2 agonist 137 (no result: TPT1 inhibitor)
C#CCCC(=O)c1ccccc1/C=[N+](\[O-])c1ccccc1	Rpn11 inh active (no result: TPT1 inhibitor)
Cn1c(N)c(C#N)c(C#N)c1-c1ccccc1	none
O=C(O)C1C2C=CC(O2)C1C(=O)Nc1ccc(S(=O)(=O)N2CCc3ccccc32)cc1 (stereo not given)	none
CCCCN1C(=O)c2ccc(C(=O)Nc3cccc(C)c3C)cc2C1=O	none
COC(=O)C(CC(=O)c1cccc(OC)c1)c1ccc(F)cc1 (stereo not given)	CRFR2-BP antag 54.8
O=C(NC(=S)NCCc1ccccn1)c1ccco1	CRFR2-BP antag 53
Cc1cc2c(cc1C)NC(c1c(C)n(C)n(-c3ccccc3)c1=O)C1=C(CC(C)(C)CC1=O)N2 (stereo not given)	CRFBP-R2 agonist 63
Cc1cccc(C(=O)NC(=S)N2CCN(C(=S)NC(=O)c3cccc(C)c3)CC2)c1	CRFR2-BP antag 50.2
Cc1nc(N)sc1-c1csc(Nc2ccccc2)n1	CRFR2-BP antag 79
COc1cccc(N2CCN(Cc3nc4ccccc4c(=O)[nH]3)CC2)c1	none
COc1cc(Br)cc(CNc2ccc(F)c([N+](=O)[O-])c2)c1O	none
Cc1cc(C(=O)O)ccc1-c1ccc(/C=C2\SC(=O)N(CC(=O)Nc3ccc4c(c3)OCO4)C2=O)o1	HNF4A DNA FP 36 (no result: CRFR2-BP antag, CRFBP-R2 agonist, TPT1 inhibitor)
CCOc1ccc(C2C(C(=O)C3CC3)N3C=C(C#N)C=CC3C2(C#N)C#N)cc1 (stereo not given)	TPT1 inhibitor 50 (no result: Rpn11 inh, CRFR2-BP antag, CSN inh, HNF4A DNA FP, CRFBP-R2 agonist)
FC(F)(F)c1cnc(NNC(=S)Nc2ccc(Cl)cc2)c(Cl)c1	CRFBP-R2 agonist 51.9
O=C(O)c1cc(-c2ccccc2)nc(-c2ccccc2)c1	CRFR2-BP antag 54 (no result: TPT1 inhibitor)
Cc1ccc(C)c(N2CCN(C(=O)c3cc4ccccn4n3)CC2)c1	CRFBP-R2 agonist 119
O=C(NCCC1=CCCCC1)C1CCC(CNc2c(N3CCCCC3)c(=O)c2=O)CC1 (stereo not given)	none
COc1ccc(Cl)cc1NC(=O)c1ccoc1C	CRFR2-BP antag 80.3
O=C1C(Cl)=C(Nc2ccccc2)C(=O)c2ccccc21	CRFR2-BP antag 83
O=C(NCCc1ccccc1)c1cccc2c1C(=O)c1ccc(N3CCOCC3)cc1S2(=O)=O	none (no result: TPT1 inhibitor)
CCOc1ccc(C2=Nc3ccc(Br)cc3C(c3ccc(N4CCOCC4)cc3)=NN2)cc1	none
Cn1c(=O)c(C(=O)NCc2ccccc2Cl)c(O)c2ccccc21	CRFR2-BP antag 64.6
CN(C[C@H](Cc1ccccc1)N(C[C@H](Cc1ccccc1)N(CCc1cc(C(F)(F)F)cc(C(F)(F)F)c1)N=O)N=O)N=O	none
C=CC(=O)NN(C)c1ncc(C(F)(F)F)cc1Cl	none
CCc1ccc(C(C)NC(=S)NC2CCCCC2)cc1 (stereo not given)	CRFR2-BP antag 71.1 (no result: TPT1 inhibitor)
CCSCCOC(=O)C1=C(C)NC(=O)NC1c1cccc(OC)c1OC (stereo not given)	none
CN(C)c1ccc(C(=O)C=Cc2ccc([N+](=O)[O-])cc2)cc1	none (no result: TPT1 inhibitor)
CC1=NN(c2ccccc2)C(=O)/C1=C\c1ccc(Br)s1	none
O=[N+]([O-])c1ccc(Cl)c(-c2ccc(/C=N/n3cnnc3)o2)c1	none
Cc1c(NC(=O)C(C)C)cccc1-c1nc2ncccc2o1	none
Cc1ccc(S(=O)(=O)c2nnn3c2nc(N2CCOCC2)c2ccccc23)cc1C	CRFR2-BP antag 55
c1ccc(NN(Cc2ccncc2)c2ccccc2)cc1	none (no result: TPT1 inhibitor)
COc1ccc(C=Cc2ccc3ccccc3n2)c(OC)c1	CRFBP-R2 agonist 80.2 (no result: TPT1 inhibitor)
O=C(CSc1ncc(-c2ccccc2)n1C1CCCC1)N1CCc2ccccc21	CRFBP-R2 agonist 102
Brc1ccc2c(c1)C(c1ccc(N3CCOCC3)cc1)=NNC(c1cccs1)=N2	HNF4A DNA FP 37 (not shown: Rpn11 inh)
Cn1c(SCC(=O)N2CCOCC2)nnc1-c1ccccc1	none
CC(C)c1ccc(S(=O)(=O)c2nnn3c2nc(N2CCCCC2)c2ccccc23)cc1	none
Cc1ccc(N2CCN(C(=O)CN3C(=O)c4ccccc4C3=O)CC2)cc1	CRFR2-BP antag 56
COc1ccc(CC(=O)N(Cc2ccccc2)c2ccc(C)cc2)cc1S(=O)(=O)N1CCOCC1	none
O=C(NC1CC(=O)c2sccc21)c1cccc(C(F)(F)F)c1 (stereo not given)	none
O=C(OCc1ccccc1F)c1cc(S(=O)(=O)N2CCCCC2)ccc1N1CCOCC1	none (no result: TPT1 inhibitor)
O=C(Nc1ccc2c(c1)OCO2)c1cc2ncc(Br)cn2n1	none (no result: TPT1 inhibitor)
O=P(O)(c1ccccc1)c1ccccc1O	none
Cc1cccc(N2CC(O)(c3cccs3)[N+]3=C2CCCC3)c1 (stereo not given)	CRFR2-BP antag 94
CC1=CC(=O)C(C(C)C)=C/C1=N/OS(=O)(=O)c1ccccc1	CRFBP-R2 agonist 51
CC(=O)c1ccc(N(C(=O)CNC(=O)c2cccs2)C(C(=O)NCC2CCCO2)c2ccccc2)cc1 (stereo not given)	none
CCNC(=O)C1CCCN(C(=O)c2ccc(C(F)(F)F)cc2)CC1 (stereo not given)	none (no result: CRFR2-BP antag, CRFBP-R2 agonist, TPT1 inhibitor)
COc1ccc(/C=C/C(=O)NC(=S)Nc2ccccc2)cc1OC	none
CC(C)CCNC(=O)CN(CC1CCCO1)C(=O)CCC(=O)Nc1nccs1 (stereo not given)	none
N#Cc1c(NC(=S)NC(=O)c2ccccc2)sc2c1CCCC2	none
CN(C)c1ccc(/C=C2\Oc3ccc(C#Cc4cccc(N)c4)cc3C2=O)cc1	CRFBP-R2 agonist 80.4 (not shown: Rpn11 inh, TPT1 inhibitor)
C=C(C)c1cccc(C(C)(C)NC(=O)N2CCC(C)CC2)c1	none
